Test results as given in ChEMBL document CHEMBL3808276, “Identification of Adenine and Benzimidazole Nucleosides as Potent Human Concentrative Nucleoside Transporter 2 Inhibitors: Potential Treatment for Hyperuricemia and Gout” (J Med Chem, 2016).
Converted amounts (≈) assume the structure as drawn. The source made the active and inactive calls. The rule behind the calls is not given here.

How the values were obtained:
[1] = target: T1, Sodium/nucleoside cotransporter 2 (Homo sapiens, UniProt O43868); experiment: Inhibition of human CNT2 expressed in African green monkey COS7 cells assessed as reduction of [14C]-inosine uptake by liquid scintillation counting analysis; type: cell-based, COS-7
T1 sequence (O43868 whole entry): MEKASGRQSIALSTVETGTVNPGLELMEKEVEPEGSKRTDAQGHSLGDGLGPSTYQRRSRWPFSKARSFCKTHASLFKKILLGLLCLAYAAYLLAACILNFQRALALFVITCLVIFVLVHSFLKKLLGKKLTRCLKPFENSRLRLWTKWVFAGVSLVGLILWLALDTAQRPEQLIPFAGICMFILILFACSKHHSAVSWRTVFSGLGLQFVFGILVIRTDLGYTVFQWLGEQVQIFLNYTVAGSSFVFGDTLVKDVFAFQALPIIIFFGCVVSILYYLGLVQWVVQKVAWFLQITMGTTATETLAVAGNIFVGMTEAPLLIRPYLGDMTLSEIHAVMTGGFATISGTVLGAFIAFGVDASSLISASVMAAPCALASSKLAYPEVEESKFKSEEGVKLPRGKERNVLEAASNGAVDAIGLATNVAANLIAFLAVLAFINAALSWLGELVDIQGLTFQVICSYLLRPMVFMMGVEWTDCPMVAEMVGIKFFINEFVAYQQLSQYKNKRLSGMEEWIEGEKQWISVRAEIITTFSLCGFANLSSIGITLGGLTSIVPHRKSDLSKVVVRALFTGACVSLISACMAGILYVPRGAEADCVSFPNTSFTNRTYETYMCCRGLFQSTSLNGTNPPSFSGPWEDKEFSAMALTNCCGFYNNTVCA
Summary of the method: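 COS-7 cells transiently transfected with hCNT2 in pCI-neo, assayed after 2 days. Pretreated in Na+-free choline buffer, 37 °C, 2×10 min. Uptake of 10 µM [14C]inosine for 30 min at 37 °C with 10 µM NBMPR, ±Na+, pH 7.4. Na+-dependent uptake set as 100%; lysate counted by scintillation. IC50 by nonlinear regression, ≥3 experiments; top concentration 100 µM.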

[2] = target: T2, Sodium/nucleoside cotransporter 2 (Rattus norvegicus) (UniProt Q62773); experiment: Inhibition of rat CNT2 expressed in African green monkey COS7 cells assessed as reduction of [14C]-inosine uptake at 100 uM by liquid scintillation counting analysis; type: cell-based; settings: COS-7
T2 sequence (whole entry): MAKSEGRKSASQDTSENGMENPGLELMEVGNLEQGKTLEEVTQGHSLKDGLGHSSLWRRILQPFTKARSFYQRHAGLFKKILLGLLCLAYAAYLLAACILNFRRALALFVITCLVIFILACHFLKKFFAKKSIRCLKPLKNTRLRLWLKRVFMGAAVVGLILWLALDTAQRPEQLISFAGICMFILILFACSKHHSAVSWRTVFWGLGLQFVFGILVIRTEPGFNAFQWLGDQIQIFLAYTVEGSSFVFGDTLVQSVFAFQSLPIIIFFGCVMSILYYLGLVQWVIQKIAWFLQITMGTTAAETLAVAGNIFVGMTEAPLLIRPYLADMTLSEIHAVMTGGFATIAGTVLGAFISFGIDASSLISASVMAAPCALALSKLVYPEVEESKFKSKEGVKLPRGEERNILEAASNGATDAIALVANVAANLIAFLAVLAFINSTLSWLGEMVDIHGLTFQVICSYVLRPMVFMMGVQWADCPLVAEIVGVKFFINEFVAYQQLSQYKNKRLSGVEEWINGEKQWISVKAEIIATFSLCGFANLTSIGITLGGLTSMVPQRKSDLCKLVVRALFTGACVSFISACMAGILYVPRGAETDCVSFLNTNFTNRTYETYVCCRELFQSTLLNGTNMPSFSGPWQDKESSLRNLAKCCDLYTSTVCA

[3] = Solubility of compound in JP2 at pH 6.8 after 1 hr at 37 degC; type: physicochemical; settings: JP2, pH 6.8
Summary of the method: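 Solubility measured in JP2, a 1:1 mix of pH 6.8 phosphate buffer and water, after incubation for 1 h at 37 °C.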

[4] = target: T3, Sodium/nucleoside cotransporter 2 (Rattus norvegicus, UniProt Q62773); experiment: Inhibition of rat CNT2 expressed in African green monkey COS7 cells assessed as reduction of [14C]-inosine uptake by liquid scintillation counting analysis; type: cell-based, COS-7
T3 sequence (Q62773 whole entry): T2 sequence (whole entry)
Summary of the method: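 rCNT2 transiently expressed in COS-7 cells, used 2 days post-transfection. 10 µM [14C]inosine uptake at 37 °C for 30 min in the presence of 10 µM NBMPR. Uptake run with Na+ or with choline replacing Na+, pH 7.4; the Na+-dependent difference defined 100% transport. Scintillation read-out; IC50 by nonlinear regression, ≥3 independent runs.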

[5] = tested on: Rattus norvegicus; experiment: Suppression of adenosine/inosine/guanosine mixture-induced elevation of uric acid level in potassium oxonate-treated Sprague-Dawley rat plasma at 1 to 10 mg/kg, po measured after 1 hr by phosphotungstic acid method; type: functional, organism-based
Summary of the method: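 Male SD rats, 5 weeks old, fasted overnight, given potassium oxonate 100 mg/kg sc. After 1 h, a purine mix (adenosine:inosine:guanosine 1:1:1, 50 mg/kg) was given orally together with the test compound (50, or 0.1–10 mg/kg). Aortic blood taken 1 h later under anesthesia; plasma uric acid measured by phosphotungstic acid method. Mean ± SEM; Student's t or Dunnett's test.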

[6] = Clearance in Sprague-Dawley rat at 1 mg/kg, iv by LC/MS analysis; type: ADME, organism-based; settings: in vivo
Summary of the method: (§1)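 Male SD rats, 6 weeks old, fasted 16 h; 1.0 mg/mL/kg tail-vein bolus in dimethylacetamide/5% glucose (1:1 v/v). Jugular blood at 2 min and 0.25–24 h. Plasma deproteinized with acetonitrile plus warfarin internal standard, then LC/MS. Noncompartmental analysis; CLtot, Vdss and t1/2 derived from the iv data.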

[7] = AUC (0 to infinity) in Sprague-Dawley rat at 1 mg/kg, iv by LC/MS analysis; type: ADME, organism-based; set-up: dose 1 mg/kg, route intravenous, time infinity; settings: in vivo
Summary of the method: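 Male SD rats (6 weeks old, fasted 16 h) received a tail-vein bolus of 1.0 mg/mL/kg in dimethylacetamide/5% glucose (1:1 v/v). Heparinized jugular blood was drawn at 2 min and 0.25, 1, 2, 4, 6, 8 and 24 h. Plasma was acetonitrile-deproteinized with warfarin internal standard and run by gradient LC on a C18 column, calibrated 1-5000 ng/mL. AUC came from noncompartmental analysis.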

[8] = Cmax in Sprague-Dawley rat at 10 mg/kg, po by LC/MS analysis; type: ADME, organism-based; set-up: dose 10 mg/kg, route oral; settings: in vivo
Summary of the method: (§2)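 Male SD rats, 6 weeks old, fasted 16 h; oral dose 10 mg/5 mL/kg as a suspension in 0.5% sodium carboxymethylcellulose. Jugular blood at 0.25, 0.5, 1, 2, 4, 6, 8 and 24 h. Acetonitrile-deproteinized plasma with warfarin internal standard analysed by LC/MS. Parameters from noncompartmental analysis.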

[9] = Volume of distribution at steady state in Sprague-Dawley rat at 1 mg/kg, iv by LC/MS analysis; type: ADME, organism-based; settings: in vivo, read-out: Vdss; summary of the method: as §1
[10] = Tmax in Sprague-Dawley rat at 10 mg/kg, po by LC/MS analysis; type: ADME, organism-based; settings: in vivo; summary of the method: as §2
[11] = Half life in Sprague-Dawley rat at 1 mg/kg, iv by LC/MS analysis; type: ADME, organism-based; settings: in vivo; summary of the method: as §1
[12] = AUC (0 to infinity) in Sprague-Dawley rat at 10 mg/kg, po by LC/MS analysis; type: ADME, organism-based; set-up: dose 10 mg/kg, route oral, time infinity; settings: in vivo
Summary of the method: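 Fasted (16 h) 6-week-old male SD rats were dosed orally at 10 mg/5 mL/kg as a suspension in 0.5% sodium carboxymethylcellulose. Heparinized jugular blood was sampled at 0.25, 0.5, 1, 2, 4, 6, 8 and 24 h. Plasma was deproteinized with acetonitrile plus warfarin internal standard and quantified by gradient C18 LC against a 1-5000 ng/mL standard curve. AUC was derived noncompartmentally.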

[13] = Oral bioavailability in Sprague-Dawley rat at 10 mg/kg by LC/MS analysis; type: ADME, organism-based; settings: in vivo
Summary of the method: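 Oral F in fasted male SD rats from noncompartmental AUCs. Oral arm: 10 mg/kg suspended in 0.5% CMC-Na. IV arm: 1.0 mg/kg in dimethylacetamide/5% glucose. F = (AUCpo/AUCiv)×(dose iv/dose po)×100. Plasma measured by LC/MS.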

IC50 [1] [nM] | inhibition [2] | solubility at 1 h [3] [µg/mL] | Compound | also measured
1300 | inactive | 215 (≈ 449 µM) | COc1cc(CNc2nc3c(N)ncnc3n2[C@@H]2O[C@H](CO)[C@@H](O)[C@H]2O)ccc1-c1ccccc1 | –
3300 | inactive | – | COC(=O)COc1cc(CNc2nc3c(N)ncnc3n2[C@@H]2O[C@H](CO)[C@@H](O)[C@H]2O)ccc1-c1ccccc1 | –
2300 | inactive | 121 (≈ 246 µM) | CCOc1cc(CNc2nc3c(N)ncnc3n2[C@@H]2O[C@H](CO)[C@@H](O)[C@H]2O)ccc1-c1ccccc1 | –
10400 | inactive | – | CC(C)Oc1cc(CNc2nc3c(N)ncnc3n2[C@@H]2O[C@H](CO)[C@@H](O)[C@H]2O)ccc1-c1ccccc1 | –
3100 | 49% | – | Nc1ncnc2c1nc(NCc1ccc(-c3ccccc3)c(OCCO)c1)n2[C@@H]1O[C@H](CO)[C@@H](O)[C@H]1O | IC50 [4]: > 100000 nM
– | inactive | 3 (≈ 6.69 µM) | Nc1ncnc2c1nc(NCc1ccc(-c3ccccc3)cc1)n2[C@@H]1O[C@H](CO)[C@@H](O)[C@H]1O | –
1500 | inactive | – | Nc1ncnc2c1nc(NCc1ccc(-c3ccccn3)cc1)n2[C@@H]1O[C@H](CO)[C@@H](O)[C@H]1O | –
62 | – | 120 (≈ 231 µM) | OCCCCOc1cc(CNc2nc3ccccc3n2[C@@H]2O[C@H](CO)[C@@H](O)[C@H]2O)ccc1-c1ccccc1 | IC50 [4]: 1500 nM; Activity [5]: Active; clearance [6]: 6.57 mL/min/kg; AUC(0-inf) [7]: 5 µM·h; Cmax [8]: 110 nM; Vd [9]: 0.117 L/kg; Tmax [10]: 0.83 h; half-life [11]: 1.7 h; AUC(0-inf) [12]: 0.25 µM·h; bioavailability [13]: 0.51%
1000 | 11% | – | Nc1ncnc2c1nc(NCc1ccc(-c3cccnc3)cc1)n2[C@@H]1O[C@H](CO)[C@@H](O)[C@H]1O | IC50 [4]: > 100000 nM
5400 | inactive | 2 (≈ 4.06 µM) | CCOc1cc(-c2ccccc2)ccc1CNc1nc2c(N)ncnc2n1[C@@H]1O[C@H](CO)[C@@H](O)[C@H]1O | –
1300 | inactive | – | Nc1ncnc2c1nc(NCc1ccc(-c3ccccc3)cc1O)n2[C@@H]1O[C@H](CO)[C@@H](O)[C@H]1O | –
